Results on 2 compounds are retold here after ChEMBL document CHEMBL1129299, “Synthesis and antitumor evaluation of a highly potent cytotoxic DNA cross-linking polyamine analogue, 1,12-diaziridinyl-4,9-diazadodecane” (1996).

Experiment [1] deals with Mus musculus. Briefly: Percent increase in life span was calculated by administering intravenously the compound dose of 2.7 mg/kg on days 1,8. In kind it is functional. Particulars: route intravenous. Summed up: (§1)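 CD2F1 female mice bore ip L1210 (1 × 10^5 cells/mouse, day 0). Tail-vein iv dosing in 25 mM phosphate buffer pH 7.4 began on day 1. Percent increase in life span was calculated as (T − C)/C × 100, with T and C the median days of death for the treated and untreated groups.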

Experiment [2] deals with Mus musculus. In words: In vivo antitumor studies were carried out on mice bearing L1210 murine leukemia cells, by administering intravenously the compound dose of 6.0 mg/kg on days 1. In kind it is functional. As to conditions: route intravenous. Summed up: (§2)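 Female CD2F1 mice (12-week-old, five per group) given 1 × 10^5 L1210 ascites cells ip on day 0; cells were first passaged ip in DBA/2 mice. From day 1, freshly made drug in 25 mM sodium phosphate pH 7.4 was given iv by tail vein at 0.01 mL/g. Mean survival days were compared with untreated mice by ANOVA and Newman-Keuls.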

In experiment [3] the test system is Mus musculus. Briefly: Percent increase in life span was calculated by administering intravenously the compound dose of 4.0 mg/kg on days 1. Particulars: route intravenous. In kind it is functional. Summed up:
as §1

Experiment [4] deals with Mus musculus. In words: Percent increase in life span was calculated by administering intravenously the compound dose of 2.7 mg/kg on days 1,5 and 9. As to conditions: route intravenous. In kind it is functional. Summed up:
as §1

Experiment [5] has as its system Mus musculus. Briefly: Net log cell kill is an estimate of the number of cells that are killed by the compound was calculated at dose of 1.8 mg/kg on days 1,2. Format: functional. Summed up: (§3)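 Net log cell kill in female CD2F1 mice given ip L1210 (1 × 10^5 cells, day 0) and iv tail-vein drug from day 1. It was calculated from treated-minus-control median day of death, less treatment duration, relative to tumor doubling time. Doubling time came from median days of death in titration groups of 10 mice implanted with 1 × 10^4 to 1 × 10^6 cells.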

The subject of experiment [6] is Mus musculus. Briefly: Percent increase in life span was calculated by administering intravenously the compound dose of 4.0 mg/kg on days 1,8. As to conditions: route intravenous. In kind it is functional. Summed up: as §1
The subject of experiment [7] is Mus musculus. Briefly: Percent increase in life span was calculated by administering intravenously the compound dose of 1.8 mg/kg on days 1,2. In kind it is functional. As to conditions: route intravenous. Summed up: as §1
Experiment [8] has as its system Mus musculus. In words: Net log cell kill is an estimate of the number of cells that are killed by the compound was calculated at dose of 2.7 mg/kg on days 1,2. In kind it is functional. Summed up: as §3
Experiment [9] has as its system Mus musculus. Briefly: Net log cell kill is an estimate of the number of cells that are killed by the compound was calculated at dose of 4.0 mg/kg on days 1. In kind it is functional. Summed up:
as §3

Experiment [10] relates to Mus musculus. In words: In vivo antitumor studies were carried out on mice bearing L1210 murine leukemia cells, by administering intravenously the compound dose of 1.8 mg/kg on days 1,2. Format: functional. Particulars: route intravenous. Summed up: as §2
Experiment [11] deals with Mus musculus. In words: In vivo antitumor studies were carried out on mice bearing L1210 murine leukemia cells, by administering intravenously the compound dose of 4.0 mg/kg on days 1,2. Format: functional. Particulars: route intravenous. Summed up:
as §2

For experiment [12], the system named is Mus musculus. In words: Percent increase in life span was calculated by administering intravenously the compound dose of 4.0 mg/kg on days 1,5 and 9. As to conditions: route intravenous. In kind it is functional. Summed up: as §1
Experiment [13] deals with Mus musculus. Briefly: In vivo antitumor studies were carried out on mice bearing L1210 murine leukemia cells, by administering intravenously the compound dose of 1.8 mg/kg on days 1,8. In kind it is functional. As to conditions: route intravenous. Summed up:
as §2

Experiment [14] has as its system Mus musculus. Briefly: Net log cell kill is an estimate of the number of cells that are killed by the compound was calculated at dose of 1.8 mg/kg on days 1,5,9. Format: functional. Summed up: as §3
Experiment [15] concerns Mus musculus. Briefly: Net log cell kill is an estimate of the number of cells that are killed by the compound was calculated at dose of 2.7 mg/kg on days 1. Format: functional. Summed up: as §3
The test system of experiment [16] is Mus musculus. In words: In vivo antitumor studies were carried out on mice bearing L1210 murine leukemia cells, by administering intravenously the compound dose of 2.7 mg/kg on days 1,2. Particulars: route intravenous. In kind it is functional. Summed up:
as §2

In experiment [17] the test system is Mus musculus. In words: Percent increase in life span was calculated by administering intravenously the compound dose of 1.8 mg/kg on days 1,8. Format: functional. As to conditions: route intravenous. Summed up: as §1
In experiment [18] the test system is Mus musculus. Briefly: In vivo antitumor studies were carried out on mice bearing L1210 murine leukemia cells, by administering intravenously the compound dose of 1.8 mg/kg on days 1. Format: functional. As to conditions: route intravenous. Summed up: as §2
In experiment [19] the test system is Mus musculus. Briefly: In vivo antitumor studies were carried out on mice bearing L1210 murine leukemia cells, by administering intravenously the compound dose of 2.7 mg/kg on days 1,8. Format: functional. Particulars: route intravenous. Summed up: as §2
Experiment [20] deals with Mus musculus. Briefly: In vivo antitumor studies were carried out on mice bearing L1210 murine leukemia cells, by administering intravenously the compound dose of 4.0 mg/kg on days 1,8. As to conditions: route intravenous. In kind it is functional. Summed up: as §2
In experiment [21] the test system is Mus musculus. Briefly: Net log cell kill is an estimate of the number of cells that are killed by the compound was calculated at dose of 2.7 mg/kg on days 1,8. In kind it is functional. Summed up:
as §3

The subject of experiment [22] is Mus musculus. Briefly: In vivo antitumor studies were carried out on mice bearing L1210 murine leukemia cells, by administering intravenously the compound dose of 2.7 mg/kg on days 1,5 and 9. Format: functional. As to conditions: route intravenous. Summed up:
as §2

Experiment [23] concerns Mus musculus. Briefly: Percent increase in life span was calculated by administering intravenously the compound dose of 2.7 mg/kg on days 1. Format: functional. As to conditions: route intravenous. Summed up:
as §1

Experiment [24] concerns Mus musculus. In words: In vivo antitumor studies were carried out on mice bearing L1210 murine leukemia cells, by administering intravenously the compound dose of 1.8 mg/kg on days 1,5 and 9. Particulars: route intravenous. Format: functional. Summed up:
as §2

Experiment [25] concerns Mus musculus. Briefly: In vivo antitumor studies were carried out on mice bearing L1210 murine leukemia cells, by administering intravenously the compound dose of 2.7 mg/kg on days 1. Format: functional. Particulars: route intravenous. Summed up: as §2
Experiment [26] relates to Mus musculus. In words: Net log cell kill is an estimate of the number of cells that are killed by the compound was calculated at dose of 2.7 mg/kg on days 1,5,9. Format: functional. Summed up: as §3
Experiment [27] deals with Mus musculus. In words: Percent increase in life span was calculated by administering intravenously the compound dose of 2.7 mg/kg on days 1,2. In kind it is functional. As to conditions: route intravenous. Summed up: as §1
Experiment [28] relates to Mus musculus. Briefly: Percent increase in life span was calculated by administering intravenously the compound dose of 1.8 mg/kg on days 1. In kind it is functional. Particulars: route intravenous. Summed up:
as §1

For experiment [29], the system named is Mus musculus. Briefly: In vivo antitumor studies were carried out on mice bearing L1210 murine leukemia cells, by administering intravenously the compound dose of 4.0 mg/kg on days 1. In kind it is functional. Particulars: route intravenous. Summed up: as §2
Experiment [30] has as its system Mus musculus. Briefly: Percent increase in life span was calculated by administering intravenously the compound dose of 1.8 mg/kg on days 1,5 and 9. In kind it is functional. Particulars: route intravenous. Summed up: as §1
The subject of experiment [31] is Mus musculus. Briefly: Net log cell kill is an estimate of the number of cells that are killed by the compound was calculated at dose of 1.8 mg/kg on days 1. Format: functional. Summed up:
as §3

Experiment [32] relates to Mus musculus. In words: In vivo antitumor studies were carried out on mice bearing L1210 murine leukemia cells, by administering intravenously the compound dose of 4.0 mg/kg on days 1,5 and 9. Particulars: route intravenous. In kind it is functional. Summed up:
as §2

In experiment [33] the test system is Mus musculus. In words: Net log cell kill is an estimate of the number of cells that are killed by the compound was calculated at dose of 4.0 mg/kg on days 1,8. In kind it is functional. Summed up: as §3
For experiment [34], the system named is Mus musculus. Briefly: Percent increase in life span was calculated by administering intraperitoneally the compound dose of 10 mg/kg on days 1,5 and 9. Particulars: ip.
Experiment [35] concerns Mus musculus. In words: In vivo antitumor studies were carried out on mice bearing L1210 murine leukemia cells, by administering intraperitoneally the compound dose of 10 mg/kg on days 1,5 and 9. Particulars: route intraperitoneal.
Experiment [36] deals with Mus musculus. In words: Net log cell kill is an estimate of the number of cells that are killed by the compound was calculated at dose of 10 mg/kg on days 1,5,9. In kind it is functional.

Take `C(CCNCCCN1CC1)CNCCCN1CC1`: the ILS at 2.7 mg/kg is 129% with Mus musculus [1], 171% in the experiment on Mus musculus [4], 42% in the experiment on Mus musculus [23] and 100% with Mus musculus [27]. For the same compound, the Mean survival with Mus musculus [2] was found to be 6.8 days; in the experiment with Mus musculus [10], 14.8 days; with Mus musculus [11], 5.4 days; in the experiment on Mus musculus [13], 12.6 days; with Mus musculus [16], 13.2 days; in the experiment with Mus musculus [18] it was 10.8 days. In addition, the Mean survival worked out at 15.2 days with Mus musculus [19]; 17.2 days with Mus musculus [20]; 18.8 days in the experiment with Mus musculus [22]; 17.4 days in the experiment with Mus musculus [24]; 10.4 days with Mus musculus [25]; 11 days in the experiment on Mus musculus [32]. In addition, the increase in life span (ILS) at 4 mg/kg was 57% with Mus musculus [3], 157% in the experiment on Mus musculus [6] and 14% in the experiment on Mus musculus [12]. Further, the NLCK in the experiment with Mus musculus [5] is reported as 6; in the experiment on Mus musculus [8], 6; with Mus musculus [9] it was 4; in the experiment with Mus musculus [14] it was 2; in the experiment on Mus musculus [15], 3; in the experiment on Mus musculus [21], 2. The NLCK in the experiment with Mus musculus [26], in the experiment with Mus musculus [31] and with Mus musculus [33] was 4 throughout. For the same compound, the ILS at 1.8 mg/kg is 100% in the experiment on Mus musculus [7], 86% with Mus musculus [17], 57% in the experiment on Mus musculus [28] and 143% in the experiment on Mus musculus [30]. In addition, in the experiment with Mus musculus [29], the Life span is 11 days.
Take `S=P(N1CC1)(N1CC1)N1CC1` [THIOTEPA]: the ILS at 10 mg/kg in the experiment with Mus musculus [34] is 114%. The compound also showed a Mean survival with Mus musculus [35] of 15.3 days. In the experiment with Mus musculus [36], the NLCK was 1.
